Consider one molecule from paper PMC6387599 (Drug Design, Development and Therapy, 2019).

One series has as its system xylene-induced ear edema. Nature of the series: Xylene-induced ear edema test. The series is classed as in vivo. Conditions: mice, intraperitoneal, equivalent to 200 μg/kg Bud, 1 hour before xylene. The procedure, abridged:
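Male Kunming mice (20–25 g), n=10 per group, dosed intraperitoneally (0.1 mL/10 g body weight) with test compound at a dose equivalent to 200 µg/kg budesonide; vehicle 2% DMSO. After 1 h, 20 µL xylene applied to right ear, left ear untreated. Killed 1 h later; 6-mm ear discs weighed. Edema = right minus left ear weight. Analysed by one-way ANOVA with Fisher's LSD; mean ± SD.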

For series [1], the system named is IL-6 production in LPS-induced A549 cells. Nature of the series: Inhibition of IL-6 production. Conditions: Homo sapiens, A549, 24 h, read-out: inhibitory rate on IL-6. The series is classed as cell-based. The procedure, abridged: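 A549 cells preincubated 1 h with test compound (10^-11–10^-6 M), then stimulated with LPS-EB (5 µL of 10 µg/mL solution) for 24 h. IL-6 in supernatants measured by ELISA, read at 450 nm. Inhibitory rate of IL-6 production calculated; IC50 from dose–response curves; n=3, mean ± SD.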

A short description of series [2]: Equilibrium solubility in distilled water. The series is classed as physicochemical. The note with it: 25°C, 72 hours. The procedure, abridged: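 Supernatant sampled at 0, 12, 24, 36, 48, 60 and 72 h and passed through a 0.45-µm filter. Concentration measured by HPLC at 242 nm, 30°C, 1.0 mL/min. Mobile phase was methanol or acetonitrile with phosphate buffer (pH 8.0 or 7.4; 70:30 or 80:20 v/v), depending on compound.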

As to `CCCC1O[C@@H]2C[C@H]3[C@@H]4CCC5=CC(=O)C=C[C@]5(C)[C@H]4[C@@H](O)C[C@]3(C)[C@]2(C(=O)CO)O1` (stereo partly drawn) [Bud, budesonide], the “inhibition of ear edema” value in the series with xylene-induced ear edema amounted to 17.19%. The inhibition at 0.001 µM in series [1] was over 50%. Moreover, in series [2], the equilibrium solubility was 0.0022 g/100 g water.
